Test results published in ChEMBL document CHEMBL3580554, “Design, synthesis, and anticonvulsant activity of new hybrid compounds derived from 2-(2,5-dioxopyrrolidin-1-yl)propanamides and 2-(2,5-dioxopyrrolidin-1-yl)butanamides” (J Med Chem, 2015).

Assays:
[1] = system: Mus musculus; assay: Anticonvulsant activity in ip dosed Swiss mouse assessed as protection against seizures measured at 1 hr of time to peak effect by maximal electroshock test; format: functional
[2] = system: Mus musculus; assay: Anticonvulsant activity in ip dosed Swiss mouse assessed as protection against seizures measured at 1 hr of time to peak effect by subcutaneous pentylenetetrazole seizure test; format: functional
[3] = system: Mus musculus; assay: Anticonvulsant activity in ip dosed Swiss mouse assessed as protection against seizures measured at 1 hr of time to peak effect by 6 Hz test by 6 Hz psychomotor seizure test; format: functional
[4] = Toxicity in ip dosed Swiss mouse assessed as induction of motor performance impairment measured within 60 seconds measured at 1 hr of time to peak effect by Chimney test; format: organism-based; settings: in vivo
How it was run: (§1)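 Neurotoxicity (TD50) estimated in mice i.p. by chimney test for motor coordination impairment; protective index calculated as TD50/ED50 for each seizure model.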

[5] = Protective index, ratio of neurotoxic TD50 in Swiss mouse by Chimney test to anticonvulsant ED50 in Swiss mouse measured at 1 hr of time to peak effect by 6 Hz test by 6 Hz psychomotor seizure test; format: toxicity; settings: in vivo, read-out: Ratio TD50/ED50; how it was run: as §1
[6] = system: Mus musculus; assay: Anticonvulsant activity in Swiss mouse assessed as protection against seizures at 300 mg/kg, ip dosed 0.25 hrs before initiation of maximal electroconvulsions by maximal electroshock test; format: functional
How it was run: (§2)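 Mice were dosed i.p. at a fixed 300 or 100 mg/kg (6 Hz: 100 mg/kg only). Protection was then scored against MES, sc PTZ or 6 Hz seizures at pretreatment times of 0.25, 0.5, 1 and 2 h. Groups were four mice, scored as number protected / number tested. This also gives the time course and time of peak effect.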

[7] = system: Mus musculus; assay: Anticonvulsant activity in Swiss mouse assessed as protection against seizures at 300 mg/kg, ip dosed 0.5 hrs before initiation of maximal electroconvulsions by maximal electroshock test; format: functional; how it was run: as §2
[8] = system: Mus musculus; assay: Anticonvulsant activity in Swiss mouse assessed as protection against seizures at 300 mg/kg, ip dosed 1 hr before initiation of maximal electroconvulsions by maximal electroshock test; format: functional; how it was run: as §2
[9] = system: Mus musculus; assay: Anticonvulsant activity in Swiss mouse assessed as protection against seizures at 300 mg/kg, ip dosed 2 hrs before initiation of maximal electroconvulsions by maximal electroshock test; format: functional; how it was run: as §2
[10] = system: Mus musculus; assay: Anticonvulsant activity in Swiss mouse assessed as protection against seizures at 100 mg/kg, ip dosed 0.25 hrs before initiation of maximal electroconvulsions by maximal electroshock test; format: functional; how it was run: as §2
[11] = system: Mus musculus; assay: Anticonvulsant activity in Swiss mouse assessed as protection against seizures at 100 mg/kg, ip dosed 0.5 hrs before initiation of maximal electroconvulsions by maximal electroshock test; format: functional; how it was run: as §2
[12] = system: Mus musculus; assay: Anticonvulsant activity in Swiss mouse assessed as protection against seizures at 100 mg/kg, ip dosed 1 hr before initiation of maximal electroconvulsions by maximal electroshock test; format: functional; how it was run: as §2
[13] = system: Mus musculus; assay: Anticonvulsant activity in Swiss mouse assessed as protection against seizures at 100 mg/kg, ip dosed 2 hrs before initiation of maximal electroconvulsions by maximal electroshock test; format: functional; how it was run: as §2
[14] = system: Mus musculus; assay: Anticonvulsant activity in Swiss mouse assessed as protection against seizures at 300 mg/kg, ip dosed 0.25 hrs before pentylenetetrazole challenge by subcutaneous pentylenetetrazole seizure test; format: functional; how it was run: as §2
[15] = system: Mus musculus; assay: Anticonvulsant activity in Swiss mouse assessed as protection against seizures at 300 mg/kg, ip dosed 0.5 hrs before pentylenetetrazole challenge by subcutaneous pentylenetetrazole seizure test; format: functional; how it was run: as §2
[16] = system: Mus musculus; assay: Anticonvulsant activity in Swiss mouse assessed as protection against seizures at 300 mg/kg, ip dosed 1 hr before pentylenetetrazole challenge by subcutaneous pentylenetetrazole seizure test; format: functional; how it was run: as §2
[17] = system: Mus musculus; assay: Anticonvulsant activity in Swiss mouse assessed as protection against seizures at 300 mg/kg, ip dosed 2 hrs before pentylenetetrazole challenge by subcutaneous pentylenetetrazole seizure test; format: functional; how it was run: as §2
[18] = system: Mus musculus; assay: Anticonvulsant activity in Swiss mouse assessed as protection against seizures at 100 mg/kg, ip dosed 0.25 hrs before pentylenetetrazole challenge by subcutaneous pentylenetetrazole seizure test; format: functional; how it was run: as §2
[19] = system: Mus musculus; assay: Anticonvulsant activity in Swiss mouse assessed as protection against seizures at 100 mg/kg, ip dosed 0.5 hrs before pentylenetetrazole challenge by subcutaneous pentylenetetrazole seizure test; format: functional; how it was run: as §2
[20] = system: Mus musculus; assay: Anticonvulsant activity in Swiss mouse assessed as protection against seizures at 100 mg/kg, ip dosed 1 hr before pentylenetetrazole challenge by subcutaneous pentylenetetrazole seizure test; format: functional; how it was run: as §2
[21] = system: Mus musculus; assay: Anticonvulsant activity in Swiss mouse assessed as protection against seizures at 100 mg/kg, ip dosed 2 hrs before pentylenetetrazole challenge by subcutaneous pentylenetetrazole seizure test; format: functional; how it was run: as §2
[22] = system: Mus musculus; assay: Anticonvulsant activity in Swiss mouse model of 6 Hz psychomotor seizure mode assessed as protection against seizures at 100 mg/kg, ip dosed 0.25 hrs before 6 Hz electrical stimulation by 6 Hz test; format: functional; how it was run: as §2
[23] = system: Mus musculus; assay: Anticonvulsant activity in Swiss mouse model of 6 Hz psychomotor seizure mode assessed as protection against seizures at 100 mg/kg, ip dosed 0.5 hrs before 6 Hz electrical stimulation by 6 Hz test; format: functional; how it was run: as §2
[24] = system: Mus musculus; assay: Anticonvulsant activity in Swiss mouse model of 6 Hz psychomotor seizure mode assessed as protection against seizures at 100 mg/kg, ip dosed 1 hr before 6 Hz electrical stimulation by 6 Hz test; format: functional; how it was run: as §2
[25] = system: Mus musculus; assay: Anticonvulsant activity in Swiss mouse model of 6 Hz psychomotor seizure mode assessed as protection against seizures at 100 mg/kg, ip dosed 2 hrs before 6 Hz electrical stimulation by 6 Hz test; format: functional; how it was run: as §2
[26] = system: Mus musculus; assay: Anticonvulsant activity in ip dosed Swiss mouse assessed as protection against seizures measured at 0.25 hrs of time to peak effect by maximal electroshock test; format: functional
How it was run: (§3)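 Median effective doses (ED50, mg/kg) were determined i.p. in mice at the time of peak effect in the MES, sc PTZ or 6 Hz tests. Only compounds giving at least 50% protection at 100 mg/kg in that test were taken forward.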

[27] = system: Mus musculus; assay: Anticonvulsant activity in ip dosed Swiss mouse assessed as protection against seizures measured at 0.25 hrs of time to peak effect by subcutaneous pentylenetetrazole seizure test; format: functional; how it was run: as §3
[28] = system: Mus musculus; assay: Anticonvulsant activity in ip dosed Swiss mouse assessed as protection against seizures measured at 0.25 hrs of time to peak effect by 6 Hz test by 6 Hz psychomotor seizure test; format: functional; how it was run: as §3
[29] = Toxicity in ip dosed Swiss mouse assessed as induction of motor performance impairment measured within 60 seconds measured at 0.25 hrs of time to peak effect by Chimney test; format: organism-based; settings: in vivo
How it was run: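 Neurotoxicity was measured i.p. in mice by the chimney test for motor impairment. It was given as the median neurotoxic dose (TD50, mg/kg) at the time of peak effect.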

[30] = species: Mus musculus; assay: Protective index, ratio of neurotoxic TD50 in Swiss mouse by Chimney test to anticonvulsant ED50 in Swiss mouse measured at 0.25 hrs of time to peak effect by maximal electroshock test
How it was run: (§4)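 Protective index was calculated as TD50 (chimney test, mouse, i.p.) divided by ED50 from the matching MES, sc PTZ or 6 Hz test, both taken at the time of peak effect.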

[31] = system: Mus musculus; assay: Protective index, ratio of neurotoxic TD50 in Swiss mouse by Chimney test to anticonvulsant ED50 in Swiss mouse measured at 0.25 hrs of time to peak effect by subcutaneous pentylenetetrazole seizure test; format: functional; how it was run: as §4
[32] = species: Mus musculus; assay: Protective index, ratio of neurotoxic TD50 in Swiss mouse by Chimney test to anticonvulsant ED50 in Swiss mouse measured at 0.25 hrs of time to peak effect by 6 Hz test by 6 Hz psychomotor seizure test; format: functional; how it was run: as §4

CC[C@@H](C(N)=O)N1CCCC1=O
ED50 [1]: > 500 mg/kg
ED50 [2]: > 500 mg/kg
ED50 [3]: 14.8 mg/kg
TD50 at 1 h [4]: > 500 mg/kg
selectivity ratio at 1 h [5]: > 33.8

CC(C(=O)N1CCN(c2ccccc2C(F)(F)F)CC1)N1C(=O)CCC1=O (racemic)
Activity [6]: 100%
Activity [7]: 100%
Activity [8]: 75%
Activity [9]: 75%
Activity [10]: 100%
Activity [11]: 25%
Activity [12]: 25%
Activity [13]: 0%
Activity [14]: 100%
Activity [15]: 100%
Activity [16]: 75%
Activity [17]: 50%
Activity [18]: 100%
Activity [19]: 75%
Activity [20]: 25%
Activity [21]: 0%
Activity [22]: 100%
Activity [23]: 25%
Activity [24]: 0%
Activity [25]: 0%
ED50 [26]: 75.5 mg/kg
ED50 [27]: 87.1 mg/kg
ED50 [28]: 74.2 mg/kg
TD50 at 0.25 h [29]: 149 mg/kg
Ratio TD50/ED50 [30]: 1.97
Ratio TD50/ED50 [31]: 1.71
Ratio TD50/ED50 [32]: 2.01

CCC1(C)CC(=O)NC1=O (configuration not stated) [ETHOSUXIMIDE]
ED50 [26]: > 500 mg/kg
ED50 [27]: 148 mg/kg
ED50 [28]: > 200 mg/kg
TD50 at 0.25 h [29]: 722 mg/kg
Ratio TD50/ED50 [31]: 4.89
